Measured values taken from ChEMBL document CHEMBL4706770, “SD-91 as A Potent and Selective STAT3 Degrader Capable of Achieving Complete and Long-Lasting Tumor Regression” (ACS Med Chem Lett, 2021).
Activity calls are given as the source filed them. No cut-off for these calls is given here.

How the values were obtained:
[1] = biological target: T1, Protein cereblon/Signal transducer and activator of transcription 5A (Homo sapiens) (UniProt P42229+Q96SW2); assay: Protac activity at CRBN/STAT5 in human MOLM16 cells assessed as STAT5 degradation at 0.25 to 100 uM incubated for 4 hrs by Western blot analysis; format: cell-based; conditions: dose 0.25-100 µM
T1 sequence (P42229 whole entry, looked up): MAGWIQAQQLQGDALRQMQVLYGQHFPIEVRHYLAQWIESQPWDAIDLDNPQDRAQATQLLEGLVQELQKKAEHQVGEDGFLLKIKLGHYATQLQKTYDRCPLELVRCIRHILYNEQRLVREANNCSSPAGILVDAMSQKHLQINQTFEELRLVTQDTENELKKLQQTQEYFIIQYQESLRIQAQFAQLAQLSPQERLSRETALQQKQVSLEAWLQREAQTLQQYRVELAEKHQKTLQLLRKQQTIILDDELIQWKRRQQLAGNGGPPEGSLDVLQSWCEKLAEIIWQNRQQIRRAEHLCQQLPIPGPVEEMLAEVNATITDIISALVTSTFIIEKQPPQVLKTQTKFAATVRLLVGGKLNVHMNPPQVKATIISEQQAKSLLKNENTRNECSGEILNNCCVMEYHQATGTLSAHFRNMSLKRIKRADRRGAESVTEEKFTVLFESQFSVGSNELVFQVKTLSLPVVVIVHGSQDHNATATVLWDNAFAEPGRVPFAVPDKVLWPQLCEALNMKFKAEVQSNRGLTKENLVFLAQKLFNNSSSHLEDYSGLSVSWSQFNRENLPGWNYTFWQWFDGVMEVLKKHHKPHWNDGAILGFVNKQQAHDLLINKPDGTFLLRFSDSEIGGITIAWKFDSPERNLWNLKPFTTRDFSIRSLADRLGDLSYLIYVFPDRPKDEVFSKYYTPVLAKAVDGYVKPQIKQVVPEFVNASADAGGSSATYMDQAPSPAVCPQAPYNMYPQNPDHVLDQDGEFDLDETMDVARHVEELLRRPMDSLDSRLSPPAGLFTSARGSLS
T1 sequence (Q96SW2 whole entry, looked up): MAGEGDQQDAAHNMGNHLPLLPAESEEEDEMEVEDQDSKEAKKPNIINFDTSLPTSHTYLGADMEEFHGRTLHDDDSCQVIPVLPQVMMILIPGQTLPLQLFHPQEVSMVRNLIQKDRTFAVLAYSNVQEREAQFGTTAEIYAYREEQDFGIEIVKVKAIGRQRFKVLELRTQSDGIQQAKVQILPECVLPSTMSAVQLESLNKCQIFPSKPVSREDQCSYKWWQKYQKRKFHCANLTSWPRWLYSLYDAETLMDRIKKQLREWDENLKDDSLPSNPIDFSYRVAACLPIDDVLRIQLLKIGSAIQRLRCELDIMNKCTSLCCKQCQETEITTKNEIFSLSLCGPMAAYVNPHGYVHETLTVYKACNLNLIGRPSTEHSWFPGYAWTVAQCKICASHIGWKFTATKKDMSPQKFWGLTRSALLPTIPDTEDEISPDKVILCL
Outline: (§1)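 Cells treated 4 h with compounds across 25 nM to 100 μM; STAT proteins detected by Western blot with GAPDH as loading control; STAT3 DC50 estimated by densitometry of STAT3 relative to GAPDH. Applies to MOLM-16 for all STATs, and to SU-DHL-1 and SUP-M2 for STAT3.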

[2] = biological target: Protein cereblon/Signal transducer and activator of transcription 2 (Homo sapiens) (UniProt Q96SW2+P52630); assay: Protac activity at CRBN/STAT2 in human SU-DHL-1 cells […] at 0.25 to 100 uM incubated for 4 hrs by Western blot analysis; format: cell-based; conditions: dose lower 0.25 µM
Chain of Protein cereblon/Signal transducer and activator of transcription 2 (Homo sapiens) (P52630 whole entry, looked up): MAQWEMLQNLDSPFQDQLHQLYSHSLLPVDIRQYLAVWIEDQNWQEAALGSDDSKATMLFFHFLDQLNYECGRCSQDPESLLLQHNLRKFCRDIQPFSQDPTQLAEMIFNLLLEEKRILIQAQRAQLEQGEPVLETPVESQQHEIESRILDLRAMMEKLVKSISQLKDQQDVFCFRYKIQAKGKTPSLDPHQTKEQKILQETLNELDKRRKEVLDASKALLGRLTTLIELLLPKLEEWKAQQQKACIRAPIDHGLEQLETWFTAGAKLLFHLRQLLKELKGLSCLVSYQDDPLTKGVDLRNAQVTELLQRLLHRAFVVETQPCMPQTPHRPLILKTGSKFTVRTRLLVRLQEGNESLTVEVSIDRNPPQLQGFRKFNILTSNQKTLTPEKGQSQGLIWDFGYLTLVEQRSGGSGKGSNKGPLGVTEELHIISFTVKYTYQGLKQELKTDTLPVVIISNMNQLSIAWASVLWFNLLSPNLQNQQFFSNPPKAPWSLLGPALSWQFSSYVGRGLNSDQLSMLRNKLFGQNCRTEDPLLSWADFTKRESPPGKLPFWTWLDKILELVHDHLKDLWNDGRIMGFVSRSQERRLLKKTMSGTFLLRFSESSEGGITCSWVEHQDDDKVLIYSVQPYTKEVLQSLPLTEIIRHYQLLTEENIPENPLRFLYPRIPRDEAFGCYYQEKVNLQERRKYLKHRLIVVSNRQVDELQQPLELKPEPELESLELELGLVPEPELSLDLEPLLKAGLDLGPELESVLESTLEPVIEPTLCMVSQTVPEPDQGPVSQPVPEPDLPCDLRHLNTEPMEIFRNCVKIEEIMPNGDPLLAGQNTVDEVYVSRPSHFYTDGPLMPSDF
Chain of Protein cereblon/Signal transducer and activator of transcription 2 (Homo sapiens) (Q96SW2 whole entry, looked up): as the sequence (Q96SW2 whole entry, looked up) above

[3] = biological target: T1, Protein cereblon/Signal transducer and activator of transcription 5A (Homo sapiens); assay: Protac activity at CRBN/STAT5 in human SUP-M2 cells assessed as STAT5 degradation at 0.25 to 100 uM incubated for 4 hrs by Western blot analysis; format: cell-based; conditions: SUPM2, dose 0.25-100 µM
[4] = (§2) Drug uptake in SCID mouse xenografted with human MOLM16 cells assessed as (2-(((5S,8S,10aR)-8-(((S)-5-amino-1-(benzhydrylamino)-1,5-dioxopentan-2-yl)carbamoyl)-3-(8-(2-(2,6-dioxopiperidin-3-yl)-1-oxoisoindolin-4-yl)oct-7-yno yl)-6-oxodecahydropyrrolo[1,2-a][1,5]diazocin-5-yl)carbamoyl)-1H-indole-5-carbonyl)phosphonic acid level in tumor tissue at 50 mg/kg, iv measured after 24 hrs by LC-MS/MS; format: ADME, organism-based; conditions: in vivo
Outline: (§3)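 SCID mice bearing MOLM-16 xenografts given a single iv dose of 50 mg/kg. Concentrations of parent and hydrolysis product measured in plasma (ng/mL) and tumor tissue (ng/g) at 1, 6 and 24 h.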

[5] = as §2, with “plasma” for “tumor tissue”; format: ADME, organism-based; conditions: in vivo; outline: as §3
[6] = biological target: Protein cereblon/Signal transducer and activator of transcription 3 (Homo sapiens, UniProt P40763+Q96SW2); assay: Protac activity at CRBN/STAT3 in human MOLM-16 cells assessed as degradation of STAT3 incubated for 4 hrs by western blot analysis; format: cell-based; conditions: molm16; outline: as §1
Chain of Protein cereblon/Signal transducer and activator of transcription 3 (P40763 whole entry): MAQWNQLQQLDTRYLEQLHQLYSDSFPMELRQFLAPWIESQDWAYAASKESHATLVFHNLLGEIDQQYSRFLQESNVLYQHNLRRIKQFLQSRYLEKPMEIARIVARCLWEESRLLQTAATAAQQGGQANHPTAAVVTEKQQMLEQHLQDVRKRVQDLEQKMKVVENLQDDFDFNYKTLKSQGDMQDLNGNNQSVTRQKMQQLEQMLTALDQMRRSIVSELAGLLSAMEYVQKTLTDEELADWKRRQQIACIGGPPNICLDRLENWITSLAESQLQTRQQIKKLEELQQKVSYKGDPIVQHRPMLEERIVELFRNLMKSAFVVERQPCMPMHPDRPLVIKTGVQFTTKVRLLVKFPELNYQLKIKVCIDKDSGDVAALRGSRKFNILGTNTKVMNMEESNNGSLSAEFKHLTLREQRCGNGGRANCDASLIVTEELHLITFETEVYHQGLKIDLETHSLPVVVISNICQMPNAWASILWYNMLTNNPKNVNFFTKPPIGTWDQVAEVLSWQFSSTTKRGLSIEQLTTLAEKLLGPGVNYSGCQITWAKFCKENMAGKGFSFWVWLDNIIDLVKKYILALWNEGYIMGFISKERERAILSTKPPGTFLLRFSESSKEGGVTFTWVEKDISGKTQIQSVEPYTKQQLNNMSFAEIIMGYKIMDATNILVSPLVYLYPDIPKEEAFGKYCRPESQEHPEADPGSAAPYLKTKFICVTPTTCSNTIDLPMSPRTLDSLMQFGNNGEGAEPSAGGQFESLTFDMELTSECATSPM
Chain of Protein cereblon/Signal transducer and activator of transcription 3 (Q96SW2 whole entry): as the sequence (Q96SW2 whole entry, looked up) above

[7] = biological target: T2, Signal transducer and activator of transcription 5B (Homo sapiens, UniProt P51692); assay: Binding affinity to human recombinant STAT5B assessed as dissociation constant incubated for 15 mins by biolayer interferometry
T2 sequence (P51692 whole entry): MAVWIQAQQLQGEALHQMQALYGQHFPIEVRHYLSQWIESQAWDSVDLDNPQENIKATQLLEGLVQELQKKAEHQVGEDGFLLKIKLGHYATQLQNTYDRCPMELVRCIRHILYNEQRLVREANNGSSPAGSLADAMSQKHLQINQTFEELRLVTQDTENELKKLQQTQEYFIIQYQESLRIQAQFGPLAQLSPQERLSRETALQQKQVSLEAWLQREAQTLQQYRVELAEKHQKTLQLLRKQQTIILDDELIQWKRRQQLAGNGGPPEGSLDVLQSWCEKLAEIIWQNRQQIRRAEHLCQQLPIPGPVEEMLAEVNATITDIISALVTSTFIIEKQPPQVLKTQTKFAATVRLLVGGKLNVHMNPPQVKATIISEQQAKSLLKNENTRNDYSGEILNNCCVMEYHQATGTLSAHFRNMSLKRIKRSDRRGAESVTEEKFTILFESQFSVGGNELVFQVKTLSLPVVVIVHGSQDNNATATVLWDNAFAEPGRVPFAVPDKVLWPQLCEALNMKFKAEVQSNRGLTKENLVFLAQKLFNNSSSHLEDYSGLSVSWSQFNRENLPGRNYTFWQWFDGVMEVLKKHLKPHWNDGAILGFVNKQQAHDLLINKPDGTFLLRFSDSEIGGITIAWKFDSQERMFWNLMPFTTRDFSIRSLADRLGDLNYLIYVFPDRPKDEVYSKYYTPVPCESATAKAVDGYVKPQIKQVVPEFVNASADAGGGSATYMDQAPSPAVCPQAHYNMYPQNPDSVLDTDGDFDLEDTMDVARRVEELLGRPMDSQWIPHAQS
Outline: (§4)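 Biolayer interferometry with recombinant human STAT1, STAT2, STAT3, STAT4, STAT5A, STAT5B or STAT6 proteins containing their SH2 domain. Compound run in 2× serial dilutions from 200 nM. Kd taken from steady-state fitting of equilibrium responses against concentration using a 1:1 binding model.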

[8] = biological target: Signal transducer and activator of transcription 3 (Homo sapiens, UniProt P40763); assay: Induction of STAT3 degradation in human MOLM-16 cells for 4 hrs by western blot analysis; format: cell-based; conditions: molm16; outline: as §1
Chain of Signal transducer and activator of transcription 3 (P40763 whole entry): as the sequence (P40763 whole entry) above

[9] = biological target: T3, Signal transducer and activator of transcription 4 (Homo sapiens, UniProt Q14765); assay: Binding affinity to human recombinant STAT4 assessed as dissociation constant incubated for 15 mins by biolayer interferometry; outline: as §4
T3 sequence (Q14765 whole entry): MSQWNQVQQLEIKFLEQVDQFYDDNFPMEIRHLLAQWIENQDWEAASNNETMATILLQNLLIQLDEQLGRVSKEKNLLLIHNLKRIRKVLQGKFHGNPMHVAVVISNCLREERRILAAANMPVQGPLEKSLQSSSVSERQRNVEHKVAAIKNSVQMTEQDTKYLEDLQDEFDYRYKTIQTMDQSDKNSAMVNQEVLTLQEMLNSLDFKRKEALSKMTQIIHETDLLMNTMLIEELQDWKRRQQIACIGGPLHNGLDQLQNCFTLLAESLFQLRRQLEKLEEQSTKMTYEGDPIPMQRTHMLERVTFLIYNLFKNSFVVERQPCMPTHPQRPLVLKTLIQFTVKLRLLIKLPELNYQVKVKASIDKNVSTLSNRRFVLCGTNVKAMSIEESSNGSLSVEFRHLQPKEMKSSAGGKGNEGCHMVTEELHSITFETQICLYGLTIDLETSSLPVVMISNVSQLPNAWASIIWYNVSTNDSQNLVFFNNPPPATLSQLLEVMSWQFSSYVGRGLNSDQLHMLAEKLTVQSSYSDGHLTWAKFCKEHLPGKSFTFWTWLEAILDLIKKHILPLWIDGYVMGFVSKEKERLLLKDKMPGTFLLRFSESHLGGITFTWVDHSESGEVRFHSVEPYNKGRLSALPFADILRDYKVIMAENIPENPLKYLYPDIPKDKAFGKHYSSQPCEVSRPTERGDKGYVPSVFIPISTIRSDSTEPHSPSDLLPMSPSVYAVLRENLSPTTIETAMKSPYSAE

Mus musculus = assay: In vivo induction of STAT3 degradation in SCID mouse xenografted with human MOLM16 cells assessed as reduction in phosphorylated STAT3 level in tumor tissue at 50 mg/kg, iv measured after 24 hrs by immunoblotting analysis; format: functional, organism-based
Outline: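 SCID mice bearing MOLM-16 or SU-DHL-1 xenografts given a single iv dose of 50 mg/kg or dosing vehicle. Tumor lysates immunoblotted for p-STAT3 Y705 and total STAT3 at time points up to 48 h (MOLM-16) and 24 h (SU-DHL-1).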

Compound | Activity [1] | Activity [2] | Activity [3] | Drug uptake [4] | Drug uptake [5] | DC50 [6] | Kd [7] | DC50 [8] | Kd [9] | Activity (Mus musculus)
NC(=O)CC[C@H](NC(=O)[C@@H]1CC[C@@H]2CCN(C(=O)CCCCCC#Cc3cccc4c3CN(C3CCC(=O)NC3=O)C4=O)C[C@H](NC(=O)c3cc4cc(C(F)(F)P(=O)(O)O)ccc4[nH]3)C(=O)N21)C(=O)NC(c1ccccc1)c1ccccc1 (stereo not given in full) | inactive | inactive | inactive | 396 ng/g | 305 ng/mL | 380 nM |  |  |  | 
NC(=O)CC[C@H](NC(=O)[C@@H]1CC[C@@H]2CCN(C(=O)CCCCCC#Cc3cccc4c3CN(C3CCC(=O)NC3=O)C4=O)C[C@H](NC(=O)c3cc4cc(C(=O)P(=O)(O)O)ccc4[nH]3)C(=O)N21)C(=O)NC(c1ccccc1)c1ccccc1 (stereo not given in full) |  |  |  |  |  |  | > 10 nM | 120 nM | > 10 nM | Active
